Active and inactive are the calls of the source.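 The calls were made as follows: active = IC50 of 10 µM or lower; inactive = IC50 above 10 µM.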
What follows are molecules tested against ADP-ribosylation factor GTPase-activating protein 1 (Rattus norvegicus) (UniProt Q62848) (assay: rat ARFGAP1 inhibitor potency curves, late-stage follow-up, biochemical, fluorescence polarization, round 000 (AID 743243)). Settings: ARFGAP1-stimulated ARF1 GTP hydrolysis, GDP fluorescence polarization.
Method in brief: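 Incubation: 20 min enzyme-compound preincubation, then 120 min GTPase reaction, 25 °C | Material: Purified His6-tagged rat Arfgap1 GAP domain (residues 1-136) | Technique: FP GDP tracer-antibody displacement, 620/688 nm | Also added: Human Δ17 ARF1 bound to GTP | Controls: Wells without Arfgap1 as full-inhibition reference | Dosing: Triplicate series, top 165 µM | Replicates: Triplicate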

Sequence of ADP-ribosylation factor GTPase-activating protein 1 (Rattus norvegicus) (Q62848 1-136 limits assumed): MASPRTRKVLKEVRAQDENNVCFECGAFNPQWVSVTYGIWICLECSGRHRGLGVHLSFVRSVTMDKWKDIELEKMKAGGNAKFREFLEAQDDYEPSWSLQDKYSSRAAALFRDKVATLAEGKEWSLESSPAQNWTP

**Q.** Which IC50 does the source give for COc1ccc(CCNc2nc3c(-c4cccc(F)c4)nnn3c3cc(Cl)ccc23)cc1OC here?
**A.** > 165 µM (inactive)

**Q.** How did the IC50 turn out when O=C(NCCc1nc2ccccc2[nH]1)c1ccc2c(c1)C(=O)N(c1ccc(F)cc1)C2=O was run?
**A.** > 165 µM (inactive)

**Q.** COc1ccc(CNc2nc3c(-c4cccc(F)c4)nnn3c3ccccc23)cc1 was tested. Which IC50 did it give?
**A.** inactive

**Q.** For COc1ccc(CNc2nc3c(-c4cccc(F)c4)nnn3c3cc(Cl)ccc23)cc1, which IC50 is on record?
**A.** > 165 µM (inactive)

**Q.** With Cc1cccc(Oc2ccc(N3C(=O)c4ccc(C(=O)OCC(=O)Nc5cccc(C)c5C)cc4C3=O)cc2)c1 as the molecule, how does the IC50 read?
**A.** > 165 µM (inactive)

**Q.** Which IC50 does the source give for O=C(COC(=O)c1ccc2c(c1)C(=O)N(c1cc(C(F)(F)F)ccc1Cl)C2=O)c1ccccc1 here?
**A.** > 165 µM (inactive)

**Q.** With O=C(COC(=O)c1ccc2c(c1)C(=O)N(c1cccc(C(F)(F)F)c1)C2=O)c1ccc(Cl)cc1 as the molecule, how does the IC50 read?
**A.** > 165 µM (inactive)

**Q.** How did the IC50 turn out when NS(=O)(=O)c1ccc(CCNc2nc3c(-c4cccc(F)c4)nnn3c3ccccc23)cc1 was run?
**A.** inactive

**Q.** O=C(COC(=O)c1ccc2c(c1)C(=O)N(c1cccc(Cl)c1Cl)C2=O)c1ccc(F)cc1 was tested. Which IC50 did it give?
**A.** > 165 µM (inactive)

**Q.** Cc1ccc(N2C(=O)c3ccc(C(=O)OCC(=O)c4ccccc4)cc3C2=O)c(C)c1 was tested. Which IC50 did it give?
**A.** > 165 µM (inactive)

**Q.** With NS(=O)(=O)c1ccc(CCNc2nc3c(-c4cccc(Cl)c4)nnn3c3ccccc23)cc1 as the molecule, how does the IC50 read?
**A.** inactive

**Q.** How did the IC50 turn out when CC(CNc1nc2c(-c3cccc(F)c3)nnn2c2ccccc12)c1ccccc1 (stereo not drawn) was run?
**A.** > 165 µM (inactive)

**Q.** For Fc1cccc(-c2nnn3c2nc(NCc2ccc4c(c2)OCO4)c2ccccc23)c1, which IC50 is on record?
**A.** > 165 µM (inactive)

**Q.** NS(=O)(=O)c1ccc(CCNc2nc3c(-c4cccc(C(F)(F)F)c4)nnn3c3ccccc23)cc1 was tested. Which IC50 did it give?
**A.** 6.9 µM

**Q.** For Fc1cccc(-c2nnn3c2nc(NCCc2ccccc2)c2ccccc23)c1, which IC50 is on record?
**A.** > 165 µM (inactive)

**Q.** For Fc1cccc(-c2nnn3c2nc(NCCc2ccccc2)c2ccc(Cl)cc23)c1, which IC50 is on record?
**A.** > 165 µM (inactive)

**Q.** For CCOCCCNC(=O)c1ccc2c(c1)C(=O)N(c1ccc(Cn3cncn3)cc1)C2=O, which IC50 is on record?
**A.** > 165 µM (inactive)

**Q.** For Cc1ccc(N2C(=O)c3ccc(C(=O)N4CCN(Cc5ccccc5)CC4)cc3C2=O)cc1, which IC50 is on record?
**A.** > 165 µM (inactive)

**Q.** O=C(NCc1ccco1)c1ccc2c(c1)C(=O)N(c1ccc(C(=O)c3ccccc3)cc1)C2=O was tested. Which IC50 did it give?
**A.** > 165 µM (inactive)

**Q.** How did the IC50 turn out when O=C(COC(=O)c1ccc2c(c1)C(=O)N(c1cccc3ncccc13)C2=O)c1ccc(Cl)cc1 was run?
**A.** 2.13 µM

**Q.** For Cc1ccc(N2C(=O)c3ccc(C(=O)N4c5ccccc5CC4C)cc3C2=O)cc1 (stereo not drawn), which IC50 is on record?
**A.** > 165 µM (inactive)

**Q.** Which IC50 does the source give for Fc1cccc(-c2nnn3c2nc(NCCc2ccc(Cl)cc2)c2ccccc23)c1 here?
**A.** > 165 µM (inactive)

**Q.** Which IC50 does the source give for CC(C)(C)NC(=O)c1ccc2c(c1)C(=O)N(c1ccccc1-c1ccccc1)C2=O here?
**A.** > 165 µM (inactive)

**Q.** O=C1c2cc(Cl)c(Cl)cc2C(=O)N1c1cccc2ncccc12 was tested. Which IC50 did it give?
**A.** > 165 µM (inactive)

**Q.** O=C(NCC1CCCO1)c1ccc2c(c1)C(=O)N(c1cccc3ccccc13)C2=O (stereo not drawn) was tested. Which IC50 did it give?
**A.** > 165 µM (inactive)

**Q.** How did the IC50 turn out when Cc1ccc(CNc2nc3c(-c4cccc(F)c4)nnn3c3cc(Cl)ccc23)cc1 was run?
**A.** > 165 µM (inactive)

**Q.** Which IC50 does the source give for COc1ccccc1Oc1ccc2c(c1)C(=O)N(c1cccc3ncccc13)C2=O here?
**A.** > 165 µM (inactive)

**Q.** Cc1cccc(-c2nnn3c2nc(NCCc2ccc(S(N)(=O)=O)cc2)c2ccc(Cl)cc23)c1 was tested. Which IC50 did it give?
**A.** inactive

**Q.** COc1cccc(C(=O)COC(=O)c2ccc3c(c2)C(=O)N(c2cccc(C(F)(F)F)c2)C3=O)c1 was tested. Which IC50 did it give?
**A.** > 165 µM (inactive)

**Q.** How did the IC50 turn out when O=C(NCC1CCCO1)c1ccc2c(c1)C(=O)N(c1ccccc1-c1ccccc1)C2=O (stereo not drawn) was run?
**A.** > 165 µM (inactive)

**Q.** Which IC50 does the source give for Cc1ccc(C(=O)C(C)OC(=O)c2ccc3c(c2)C(=O)N(c2cccc(Cl)c2Cl)C3=O)cc1 (stereo not drawn) here?
**A.** > 165 µM (inactive)

**Q.** How did the IC50 turn out when Cc1cccc(-c2nnn3c2nc(NCCc2ccc(S(N)(=O)=O)cc2)c2ccccc23)c1 was run?
**A.** inactive

**Q.** How did the IC50 turn out when O=C(OCC(=O)c1cccs1)c1ccc2c(c1)C(=O)N(c1cccc3ccccc13)C2=O was run?
**A.** > 165 µM (inactive)

**Q.** O=C(COC(=O)c1ccc2c(c1)C(=O)N(c1ccccc1Cl)C2=O)c1ccc(Br)cc1 was tested. Which IC50 did it give?
**A.** > 165 µM (inactive)

**Q.** With O=C(COC(=O)c1ccc2c(c1)C(=O)N(c1cccc(Cl)c1Cl)C2=O)c1ccccc1 as the molecule, how does the IC50 read?
**A.** > 165 µM (inactive)

**Q.** With CCCOC(=O)c1ccc2c(c1)C(=O)N(c1cccc3ccccc13)C2=O as the molecule, how does the IC50 read?
**A.** > 165 µM (inactive)

**Q.** How did the IC50 turn out when CC(C)CNC(=O)c1ccc2c(c1)C(=O)N(c1ccccc1-c1ccccc1)C2=O was run?
**A.** > 165 µM (inactive)

**Q.** With O=C1c2ccc(Oc3ccc(Br)cc3)cc2C(=O)N1c1cccc2ncccc12 as the molecule, how does the IC50 read?
**A.** inactive

**Q.** Which IC50 does the source give for COc1cccc(C(=O)COC(=O)c2ccc3c(c2)C(=O)N(c2ccc(F)cc2)C3=O)c1 here?
**A.** > 165 µM (inactive)

**Q.** How did the IC50 turn out when Cc1ccc(N2C(=O)c3ccc(C(=O)OCC(=O)C(C)(C)C)cc3C2=O)cc1 was run?
**A.** > 165 µM (inactive)

**Q.** For Cc1ccc(Oc2ccc3c(c2)C(=O)N(c2cccc4ncccc24)C3=O)cc1C, which IC50 is on record?
**A.** > 165 µM (inactive)

**Q.** How did the IC50 turn out when NS(=O)(=O)c1ccc(CCNc2nc3c(-c4ccc(Cl)cc4)nnn3c3ccccc23)cc1 was run?
**A.** inactive

**Q.** With Cc1ccc(C(=O)COC(=O)c2ccc3c(c2)C(=O)N(c2cccc4ncccc24)C3=O)cc1 as the molecule, how does the IC50 read?
**A.** > 165 µM (inactive)

**Q.** With O=C(NC1CCCCC1)c1ccc2c(c1)C(=O)N(c1ccccc1-c1ccccc1)C2=O as the molecule, how does the IC50 read?
**A.** > 165 µM (inactive)

**Q.** O=C1c2ccccc2C(=O)N1c1cccc2ncccc12 was tested. Which IC50 did it give?
**A.** > 165 µM (inactive)

**Q.** With Cc1ccc(C(=O)COC(=O)c2ccc3c(c2)C(=O)N(c2cccc4ccccc24)C3=O)cc1 as the molecule, how does the IC50 read?
**A.** > 165 µM (inactive)

**Q.** COc1ccccc1N1C(=O)c2ccc(C(=O)OCC(=O)c3ccc(Br)cc3)cc2C1=O was tested. Which IC50 did it give?
**A.** > 165 µM (inactive)

**Q.** Cc1cccc(N2C(=O)c3ccc(C(=O)NC4CCCCC4)cc3C2=O)c1C was tested. Which IC50 did it give?
**A.** > 165 µM (inactive)
